Laboratory results taken from ChEMBL document CHEMBL1128586, “Antihyperglycemic N-sulfonyl-1a,2,6,6a-tetrahydro-1H,4H- [1,3]dioxepino[5,6-b]azirines: synthesis, X-ray structure analysis, conformational behavior, quantitative structure-property relationships, and quantitative structure-activity relationships” (J Med Chem, 1995).

Key:
Type in all cases: functional
[1] = system: Mus musculus; assay: Hypoglycemic effect of compound 1 hr after subcutaneous administration of 20 mg/kg dose in alloxanized mice and expressed as percent of initial blood glucose level
Outline: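 CBA mice of either sex, 20-25 g, made diabetic by single tail-vein alloxan monohydrate 65 mg/kg and tested 48 h later. Compound given sc at 20 mg/kg, dissolved in minimal DMSO and diluted with 0.9% saline. Tail-vein blood sampled before dosing and at 1 h. Glucose measured by enzymatic-colorimetric kit and expressed as percent of the initial sample.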

[2] = system: Rattus norvegicus; assay: Effect on blood glucose levels in healthy rat at subcutaneous dose of 20 mg/kg at 60 min
Outline: (§1)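 Healthy (nondiabetic) fasted animals: CBA mice (20-25 g) or Fischer rats (160-200 g), fasted 16 h before treatment. Single iv or sc dose given at zero time; drug dissolved in minimal DMSO, diluted with 0.9% saline. Tail-vein blood sampled over time; glucose measured by enzymatic-colorimetric kit, expressed as mmol/L whole blood; group sizes 6-12.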

[3] = system: Mus musculus; assay: Hypoglycemic effect of compound 1 hr after subcutaneous administration of a 20 mg/kg dose in alloxanized mice and expressed as hypoglycemic activity ratio (hAR) taking metformin as standard
Outline: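 Alloxan-diabetic CBA mice (65 mg/kg iv alloxan, used after 48 h) received 20 mg/kg sc in DMSO/saline. Glucose was measured enzymatically in tail-vein blood and expressed as %BGL at 1 h. HAR = (100 − %BGL of compound)/(100 − %BGL of metformin), with metformin tested at the same dose and route.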

[4] = system: Mus musculus; assay: Effect on blood glucose levels in healthy mice at subcutaneous dose of 100 mg/kg at 0 min; outline: as §1
[5] = system: Mus musculus; assay: Effect on blood glucose levels in healthy mice at intravenous dose of 20 mg/kg at 0 min; outline: as §1
[6] = system: Mus musculus; assay: Effect on blood glucose levels in healthy mice at subcutaneous dose of 20 mg/kg at 60 min; outline: as §1
[7] = system: Rattus norvegicus; assay: Effect on blood glucose levels in healthy rat at subcutaneous dose of 20 mg/kg at 0 min; outline: as §1
[8] = system: Mus musculus; assay: Effect on blood glucose levels in healthy mice at intravenous dose of 5 mg/kg at 0 min; outline: as §1
[9] = system: Mus musculus; assay: Effect on blood glucose levels in healthy mice at intravenous dose of 5 mg/kg at 40 min; outline: as §1
[10] = system: Mus musculus; assay: Effect on blood glucose levels in healthy mice at intravenous dose of 20 mg/kg at 40 min; outline: as §1
[11] = system: Mus musculus; assay: Effect on blood glucose levels in healthy mice at subcutaneous dose of 20 mg/kg at 120 min; outline: as §1
[12] = system: Mus musculus; assay: Effect on blood glucose levels in healthy mice at intravenous dose of 20 mg/kg at 60 min; outline: as §1
[13] = system: Mus musculus; assay: Effect on blood glucose levels in healthy mice at subcutaneous dose of 100 mg/kg at 60 min; outline: as §1
[14] = system: Mus musculus; assay: Effect on blood glucose levels in healthy mice at subcutaneous dose of 100 mg/kg at 120 min; outline: as §1
[15] = system: Mus musculus; assay: Effect on blood glucose levels in healthy mice at subcutaneous dose of 20 mg/kg at 0 min; outline: as §1
[16] = system: Mus musculus; assay: Effect on blood glucose levels in healthy mice at intravenous dose of 5 mg/kg at 60 min; outline: as §1

CC(=O)Nc1ccc(S(=O)(=O)N2[C@@H]3COCOC[C@@H]32)cc1 (stereo partly specified)
BGL [1]: 37%
Blood glucose [2]: 5.44 mM (l of whole blood)-1
HAR [3]: 4.5
Blood glucose [4]: 11.72 mM (l of whole blood)-1
Blood glucose [5]: 8.83 mM (l of whole blood)-1
Blood glucose [6]: 14.41 mM (l of whole blood)-1
Blood glucose [7]: 5.52 mM (l of whole blood)-1
Blood glucose [8]: 8.35 mM (l of whole blood)-1
Blood glucose [9]: 8.61 mM (l of whole blood)-1
Blood glucose [10]: 9.3 mM (l of whole blood)-1
Blood glucose [11]: 13.15 mM (l of whole blood)-1
Blood glucose [12]: 8.82 mM (l of whole blood)-1
Blood glucose [13]: 12.09 mM (l of whole blood)-1
Blood glucose [14]: 13.17 mM (l of whole blood)-1
Blood glucose [15]: 12.43 mM (l of whole blood)-1
Blood glucose [16]: 8.72 mM (l of whole blood)-1

CC(=O)Nc1ccc(S(=O)(=O)N2[C@@H]3CO[C@@H](C(C)C)OC[C@@H]32)cc1 (stereo partly specified)
BGL [1]: 85%
HAR [3]: 1.07

COc1ccc(S(=O)(=O)N2[C@@H]3COCOC[C@@H]32)cc1 (stereo partly specified)
BGL [1]: 78%
HAR [3]: 1.57

CN(C)C(=N)NC(=N)N [METFORMIN]
BGL [1]: 86%
HAR [3]: 1

O=S(=O)(c1ccc(F)cc1)N1[C@@H]2COCOC[C@@H]21 (stereo partly specified)
BGL [1]: 76%
HAR [3]: 1.71

O=S(=O)(c1ccc(Cl)cc1)N1[C@@H]2COCOC[C@@H]21 (stereo partly specified)
BGL [1]: 77%
HAR [3]: 1.64

Cc1ccc(S(=O)(=O)N2[C@@H]3COCOC[C@@H]32)cc1 (stereo partly specified)
BGL [1]: 94%
HAR [3]: 0.42

O=S(=O)(c1ccccc1)N1[C@@H]2COCOC[C@@H]21 (stereo partly specified)
BGL [1]: 53%
HAR [3]: 3.36

O=S(=O)(c1ccc(Br)cc1)N1[C@@H]2COCOC[C@@H]21 (stereo partly specified)
BGL [1]: 107%
HAR [3]: -0.5

CC(C)[C@@H]1OC[C@@H]2[C@H](CO1)N2S(=O)(=O)c1ccc([N+](=O)[O-])cc1 (stereo partly specified)
BGL [1]: 78%
HAR [3]: 1.57

CC(=O)Nc1ccc(S(=O)(=O)N2[C@@H]3CO[C@H](C(C)C)OC[C@@H]32)cc1 (stereo partly specified)
BGL [1]: 84.8%
HAR [3]: 1.08
